Measured values as given in ChEMBL document CHEMBL4414651, “Discovery and Optimization of Salicylic Acid-Derived Sulfonamide Inhibitors of the WD Repeat-Containing Protein 5-MYC Protein-Protein Interaction” (J Med Chem, 2019).
The source made the active and inactive calls. The rule behind the calls is not given here.

Experiments:
[1] = molecular target: T1, WD repeat-containing protein 5 (Homo sapiens, UniProt P61964)
[2] = molecular target: T1, WD repeat-containing protein 5; assay: Binding affinity to N-terminal FLAG-tagged human full-length WDR5 expressed in HEK293T cells harboring human C-terminal HA-tagged c-MYC assessed as disruption of WDR5-c-MYC protein-protein interaction at 50 uM by SDS-PAGE based immunoblot assay; assay type: cell-based
[3] = Solubility of the compound; assay type: physicochemical
Outline: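 Kinetic solubility, measured by an outside contract lab using a standard commercial assay format.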

[4] = Apparent permeability from apical to basolateral side in MDCK cells; assay type: ADME, cell-based, Canis lupus familiaris; details: dog
[5] = Protein binding in plasma (unknown origin) assessed as unbound fraction; assay type: ADME, cell-free
[6] = molecular target: T1, WD repeat-containing protein 5; assay: Binding affinity to N-terminal FLAG-tagged human full-length WDR5 […] assessed as change in melting temperature at 10 uM by differential scanning fluorimetry
Outline: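 Thermal shift (differential scanning fluorimetry) on WDR5, with compounds at 10 μM. Samples were run in triplicate, and ΔTm is the average melting-temperature shift read by fluorescence.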

[7] = species on record: Homo sapiens; assay: Inhibition of human MLL1/WDR5/RBBP5/ASH2L/DPY30 complex assessed as reduction in histone methyl-transferase activity using H3-peptide as substrate
[8] = molecular target: T1, WD repeat-containing protein 5; assay: Binding affinity to N-terminal FLAG-tagged human full-length WDR5 expressed in HEK293T cells harboring human C-terminal HA-tagged c-MYC assessed as disruption of WDR5-RBBP5 protein-protein interaction at 50 uM by SDS-PAGE based immunoblot assay; assay type: cell-based
Outline: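 HEK293 cells expressing FLAG-WDR5 and c-MYC-HA were kept in DMEM with 10% FBS, hygromycin B 50 μg/mL and puromycin 100 ng/mL. Lysates in Tris pH 8.0/NaCl/EDTA/1% Triton buffer were treated with compound at 50 μM or 6.25–50 μM. α-FLAG magnetic M2 beads, 2 h at 4 °C, then SDS-PAGE and α-RBBP5 immunoblot. Quantified against vehicle; at least two independent repeats.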

Structure (SMILES)	Kd [1]	also measured
CNC(=O)c1cc(S(F)(F)(F)(F)F)cc(NS(=O)(=O)c2cc(Br)cc(Cl)c2O)c1O	190 nM	Activity [2]: Active
CS(=O)(=O)c1cc(NS(=O)(=O)c2cc(Br)ccc2O)cc(S(F)(F)(F)(F)F)c1	511 nM	solubility [3]: > 100 µM; Papp [4]: 16.1 ×10⁻⁶ cm/s; Fu [5]: 0.002%
CS(=O)(=O)c1cc(C2(C#N)CCC2)cc(NS(=O)(=O)c2cc(Br)ccc2O)c1O	349 nM	–
CNC(=O)c1cc(S(F)(F)(F)(F)F)cc(NS(=O)(=O)c2cc(Br)cc3cccnc23)c1O	122 nM	–
O=S(=O)(Nc1cc(OC(F)(F)F)ccc1O)c1cc(Br)ccc1O	549 nM	–
CS(=O)(=O)c1cc(NS(=O)(=O)c2cc(Br)cc(Cl)c2O)cc(S(F)(F)(F)(F)F)c1	93 nM	Activity [2]: Active
N#CC1(c2cc(NS(=O)(=O)c3cc(Br)ccc3O)c(O)c(C(=O)O)c2)CCCCC1	195 nM	–
O=C(O)c1cc(C2CC2)cc(NS(=O)(=O)c2cc(Br)cc(Cl)c2O)c1O	207 nM	–
CNC(=O)c1cc(S(F)(F)(F)(F)F)cc(NS(=O)(=O)c2cc(Br)ccc2O)c1O	204 nM	–
N#CC1(c2cc(NS(=O)(=O)c3ccc(Br)cc3O)c(O)c(C(=O)O)c2)CCC1	–	ΔTm [6]: 0.42 °C
O=C(O)c1cc(NS(=O)(=O)c2cc(Br)ccc2O)cc(OC(F)(F)F)c1	194 nM	–
O=S(=O)(Nc1cc(C2(C(F)(F)F)CC2)ccc1O)c1cc(Br)ccc1O	547 nM	–
CS(=O)(=O)c1cc(NS(=O)(=O)c2cc(Br)cc(Cl)c2O)cc(C2(C#N)CCC2)c1	215 nM	–
CNC(=O)c1cc(NS(=O)(=O)c2cc(Br)ccc2O)cc(C2(C#N)CCC2)c1	1080 nM	–
CS(=O)(=O)c1cc(Cl)cc(NS(=O)(=O)c2cc(Br)cc(Cl)c2O)c1	220 nM	solubility [3]: > 100 µM; Papp [4]: 3.89 ×10⁻⁶ cm/s; Fu [5]: 0.0007%
COc1ccc(Br)cc1S(=O)(=O)Nc1cc(Cl)cc(C(=O)O)c1O	431 nM	–
CS(=O)(=O)c1cc(Cl)cc(NS(=O)(=O)c2cc(Br)cc(Cl)c2O)c1O	123 nM	inhibition [7]: Active; Activity [2]: Active
COc1ccc(Br)cc1S(=O)(=O)Nc1ccc(Cl)cc1O	27700 nM	–
CNC(=O)c1cc(NS(=O)(=O)c2cc(Br)cc(Cl)c2O)cc(C2(C#N)CCC2)c1	128 nM	–
O=C(O)c1cc(OC(F)(F)F)cc(NS(=O)(=O)c2cc(Br)ccc2O)c1O	137 nM	–

Structure (SMILES)	Kd [1]	also measured
O=C(O)c1cc(Cl)cc(NS(=O)(=O)c2cc(Br)cc(Cl)c2O)c1O	163 nM	ΔTm [6]: 4.05 °C
CCOc1cc(S(=O)(=O)Nc2ccccc2C(=O)O)ccc1F	71000 nM	–
O=C(O)c1cc(Cl)cc(NS(=O)(=O)c2cc(Br)ccc2O)c1O	223 nM	ΔTm [6]: 4.05 °C
COc1ccc(Br)cc1S(=O)(=O)Nc1cc(-c2ccccc2)ccc1O	37000 nM	–
CS(=O)(=O)c1cc(Cl)cc(NS(=O)(=O)c2cc(Br)ccc2O)c1	1880 nM	solubility [3]: > 100 µM; Papp [4]: 4.79 ×10⁻⁶ cm/s; Fu [5]: 0.004%
N#CC1(c2cc(NS(=O)(=O)c3cc(Br)cc4cccnc34)c(O)c(C(=O)O)c2)CCC1	104 nM	–
O=C(O)c1cc(NS(=O)(=O)c2cc(Br)ccc2O)cc(S(F)(F)(F)(F)F)c1	64 nM	–
CS(=O)(=O)c1cc(Cl)cc(NS(=O)(=O)c2cc(Br)ccc2O)c1O	1070 nM	inhibition [7]: Active
COc1ccc(I)cc1S(=O)(=O)Nc1cc(Cl)ccc1O	8390 nM	–
CNC(=O)c1cc(C2(C#N)CCCCC2)cc(NS(=O)(=O)c2cc(Br)cc(Cl)c2O)c1O	362 nM	Activity [2]: Active; Activity [8]: Active
CS(=O)(=O)c1cc(S(F)(F)(F)(F)F)cc(NS(=O)(=O)c2cc(Br)ccc2O)c1O	167 nM	–
N#CC1(c2ccc(O)c(NS(=O)(=O)c3cc(Br)ccc3O)c2)CCCC1	614 nM	–
CS(=O)(=O)c1cc(S(F)(F)(F)(F)F)cc(NS(=O)(=O)c2cc(Br)cc(Cl)c2O)c1O	45 nM	solubility [3]: > 100 µM; Papp [4]: 18.6 ×10⁻⁶ cm/s; Fu [5]: < 0.0003%
O=S(=O)(Nc1cc(Cl)ccc1O)c1cc(Br)ccc1O	1250 nM	solubility [3]: > 100 µM; Papp [4]: 36.4 ×10⁻⁶ cm/s; Fu [5]: < 0.0026%
CNC(=O)c1cc(NS(=O)(=O)c2cc(Br)ccc2O)cc(S(F)(F)(F)(F)F)c1	848 nM	–
O=C(O)c1cc(S(F)(F)(F)(F)F)cc(NS(=O)(=O)c2cc(Br)cc(Cl)c2O)c1O	31 nM	ΔTm [6]: 8.42 °C
CS(=O)(=O)c1cc(C2(C#N)CCC2)cc(NS(=O)(=O)c2cc(Br)cc3cccnc23)c1O	272 nM	–
COc1ccc(Br)cc1S(=O)(=O)Nc1cc(Cl)cc(S(C)(=O)=O)c1O	304 nM	Activity [2]: Active
O=C(O)c1cc(S(F)(F)(F)(F)F)cc(NS(=O)(=O)c2cc(Br)cc3cccnc23)c1O	47 nM	–
CNC(=O)c1cc(C2(C#N)CCC2)cc(NS(=O)(=O)c2cc(Br)ccc2OC)c1O	906 nM	Activity [2]: Active

Structure (SMILES)	Kd [1]	also measured
O=S(=O)(Nc1cc(S(F)(F)(F)(F)F)ccc1O)c1cc(Br)ccc1O	110 nM	inhibition [7]: Active; solubility [3]: > 100 µM; Papp [4]: 14.7 ×10⁻⁶ cm/s
COc1ccc(Br)cc1S(=O)(=O)Nc1cc(C(C)(C)C)ccc1O	3780 nM	–
COc1ccccc1S(=O)(=O)Nc1cc(Cl)ccc1O	> 40000 nM	–
N#CC1(c2ccc(O)c(NS(=O)(=O)c3cc(Br)ccc3O)c2)CCCCC1	229 nM	–
COc1ccc(Br)cc1S(=O)(=O)Nc1ccccc1O	> 40000 nM	–
CNC(=O)c1cc(C2(C#N)CCC2)cc(NS(=O)(=O)c2cc(Br)ccc2O)c1O	566 nM	inhibition [7]: Active; solubility [3]: > 100 µM; Activity [2]: Active; Papp [4]: 45.2 ×10⁻⁶ cm/s; Fu [5]: < 0.0006%; Activity [8]: Active
COc1ccc(Cl)cc1S(=O)(=O)Nc1cc(Cl)ccc1O	8410 nM	–
CS(=O)(=O)c1cc(Cl)cc(NS(=O)(=O)c2cc(Br)cc3cccnc23)c1O	385 nM	Activity [2]: Active
CNC(=O)c1cc(C2(C#N)CCC2)cc(NS(=O)(=O)c2cc(Br)cc3cccnc23)c1O	825 nM	Activity [2]: Active
COc1ccc(Br)cc1S(=O)(=O)Nc1cc(Cl)ccc1O	–	inhibition [7]: Active
CCOc1ccc(S(=O)(=O)Nc2ccccc2C(=O)O)c(C)c1C	> 125000 nM	–
CNC(=O)c1c(O)c(NS(=O)(=O)c2cc(Br)cc(Cl)c2O)cc(C2CC2)c1F	238 nM	inhibition [7]: Active; Activity [2]: Active; Activity [8]: Active
O=C(O)c1c(O)c(NS(=O)(=O)c2cc(Br)cc(Cl)c2O)cc(C2CC2)c1F	50 nM	inhibition [7]: Active; Activity [2]: Active; Activity [8]: Active
N#CC1(c2ccc(O)c(NS(=O)(=O)c3cc(Br)ccc3O)c2)CCC1	289 nM	inhibition [7]: Active; solubility [3]: > 100 µM; Papp [4]: 27.8 ×10⁻⁶ cm/s; ΔTm [6]: 2.63 °C; Fu [5]: < 0.0005%
O=S(=O)(Nc1cc(Cl)ccc1O)c1cccc(Br)c1	36100 nM	–
CNC(=O)c1cc(Cl)cc(NS(=O)(=O)c2cc(Br)cc(Cl)c2O)c1O	298 nM	–
CS(=O)(=O)c1cc(C2(C#N)CCC2)cc(NS(=O)(=O)c2cc(Br)cc(Cl)c2O)c1O	110 nM	–
O=C(O)c1c(O)c(NS(=O)(=O)c2cc(Br)ccc2O)cc(C2CC2)c1F	122 nM	inhibition [7]: Active; solubility [3]: > 100 µM; Papp [4]: 0.61 ×10⁻⁶ cm/s; Fu [5]: < 0.0008%
O=S(=O)(Nc1cc(C2CC2)ccc1O)c1cc(Br)ccc1O	818 nM	–
O=C(O)c1cc(Cl)cc(NS(=O)(=O)c2cc(Br)ccc2O)c1	2880 nM	–
